Test results from ChEMBL document CHEMBL5303300, “EUbOPEN Chemogenomics Library - Multiplex” (2023).
Values joined by “and” are separate entries in the source; they are usually repeats but may differ in a detail not shown here. Equal values may be shown once.

Assays:
[1] = tested on: HEK-293T; assay: Multiplex assay against HEK293T; type: toxicity, cell-based; settings: human, number of replicates 2
In short: (§1)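 Four dyes were applied at seeding to live cells: Hoechst33342, BioTracker Green Microtubule Cytoskeleton Dye, MitoTracker Red and Annexin V Alexa Fluor 680. Imaging after compound addition used a CQ1 microscope at 37°C and 5% CO2. CellPathfinder machine-learning gating then sorted cells into Hoechst high-intensity objects or normal cells, normal cells into healthy, pyknosed or fragmented nuclei, and pyknosed cells into mitotic or apoptotic, with tubulin, mitochondrial-mass and membrane-permeability phenotypes given as per cents of healthy-nucleus cells.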

[2] = tested on: U2OS; assay: Multiplex assay against U2OS; type: toxicity, cell-based; settings: human, number of replicates 2; in short: as §1
[3] = 24 h, 1 µM, compound concentration 1 uM
[4] = 24 h, 10 µM, compound concentration 10 uM
[5] = 48 h, 1 µM, compound concentration 1 uM
[6] = 48 h, 10 µM, compound concentration 10 uM
[7] = 12 h, 1 µM, compound concentration 1 uM
[8] = 12 h, 10 µM, compound concentration 10 uM

## CCn1c(-c2nonc2N)nc2cncc(C(=O)N3CC[C@H](N)C3)c21.Cl
[1]; [3]
  Population Mitotic Cells (%): 53% and 62%
  Population Normal (%): 93% and 94%
  Population Pyknosed Nuclei (%): 11% and 9%
  Population Tubulin-Different-Phenotype (%): 12% and 20%
  Total Cell Count: 994 and 875
[1]; [4]
  Population Apoptotic (%): 30% and 53%
  Population Fragmented Nuclei (%): 2% and 1%
  Population Healthy Nuclei (%): 86% and 79%
  Population Hoechst High Intensity Objects (%): 8% and 7%
  Population Membrane Permeable-Phenotype (%): 1%
  Population Mitochondria Different-Phenotype (%): 12% and 16%
  Population Mitotic Cells (%): 69% and 46%
  Population Normal (%): 91% and 92%
  Population Pyknosed Nuclei (%): 10% and 18%
  Population Tubulin-Different-Phenotype (%): 36% and 34%
  Total Cell Count: 751 and 447
[1]; [5]
  Population Apoptotic (%): 9% and 19%
  Population Fragmented Nuclei (%): 9% and 8%
  Population Healthy Nuclei (%): 86% and 87%
  Population Hoechst High Intensity Objects (%): 10% and 9%
  Population Membrane Permeable-Phenotype (%): 3%
  Population Mitochondria Different-Phenotype (%): 0%
  Population Mitotic Cells (%): 90% and 80%
  Population Normal (%): 89% and 90%
  Population Pyknosed Nuclei (%): 3% and 4%
  Population Tubulin-Different-Phenotype (%): 11% and 10%
  Total Cell Count: 1942 and 1388
[1]; [6]
  Population Apoptotic (%): 51% and 57%
  Population Fragmented Nuclei (%): 7% and 3%
  Population Healthy Nuclei (%): 87% and 84%
  Population Hoechst High Intensity Objects (%): 11%
  Population Membrane Permeable-Phenotype (%): 2% and 1%
  Population Mitochondria Different-Phenotype (%): 4% and 7%
  Population Mitotic Cells (%): 48% and 42%
  Population Normal (%): 88%
  Population Pyknosed Nuclei (%): 5% and 12%
  Population Tubulin-Different-Phenotype (%): 28% and 30%
  Total Cell Count: 917 and 468
[2]; [7]
  Population Apoptotic (%): 50% and 90%
  Population Fragmented Nuclei (%): 13% and 3%
  Population Healthy Nuclei (%): 73% and 87%
  Population Hoechst High Intensity Objects (%): 0%
  Population Membrane Permeable-Phenotype (%): 0% and 1%
  Population Mitochondria Different-Phenotype (%): 4% and 0%
  Population Normal (%): 100%
  Population Pyknosed Nuclei (%): 13% and 9%
  Population Tubulin-Different-Phenotype (%): 72% and 77%
[2]; [8]
  Population Apoptotic (%): 75% and 35%
  Population Healthy Nuclei (%): 69% and 78%
  Population Hoechst High Intensity Objects (%): 0%
  Population Membrane Permeable-Phenotype (%): 5% and 0%
  Population Mitochondria Different-Phenotype (%): 0%
  Population Mitotic Cells (%): 25% and 64%
  Population Normal (%): 100%
  Population Pyknosed Nuclei (%): 8% and 16%
  Population Tubulin-Different-Phenotype (%): 67% and 87%
[2]; [3]
  Population Apoptotic (%): 80% and 96%
  Population Fragmented Nuclei (%): 5% and 3%
  Population Healthy Nuclei (%): 80% and 87%
  Population Hoechst High Intensity Objects (%): 0%
  Population Membrane Permeable-Phenotype (%): 7% and 0%
  Population Mitochondria Different-Phenotype (%): 3% and 1%
  Population Normal (%): 100%
  Population Pyknosed Nuclei (%): 14% and 9%
  Population Tubulin-Different-Phenotype (%): 71% and 79%
[2]; [4]
  Population Apoptotic (%): 55% and 57%
  Population Fragmented Nuclei (%): 17% and 8%
  Population Healthy Nuclei (%): 67% and 77%
  Population Hoechst High Intensity Objects (%): 0%
  Population Membrane Permeable-Phenotype (%): 2% and 3%
  Population Mitochondria Different-Phenotype (%): 0% and 1%
  Population Mitotic Cells (%): 44% and 42%
  Population Normal (%): 100%
  Population Pyknosed Nuclei (%): 15% and 14%
  Population Tubulin-Different-Phenotype (%): 79% and 89%
[2]; [5]
  Population Apoptotic (%): 60% and 82%
  Population Healthy Nuclei (%): 71% and 89%
  Population Hoechst High Intensity Objects (%): 0%
  Population Membrane Permeable-Phenotype (%): 7% and 1%
  Population Mitochondria Different-Phenotype (%): 2% and 0%
  Population Mitotic Cells (%): 40% and 17%
  Population Normal (%): 100%
  Population Pyknosed Nuclei (%): 9% and 6%
  Population Tubulin-Different-Phenotype (%): 76% and 81%
[2]; [6]
  Population Apoptotic (%): 75% and 74%
  Population Fragmented Nuclei (%): 15% and 5%
  Population Healthy Nuclei (%): 69% and 79%
  Population Hoechst High Intensity Objects (%): 0%
  Population Membrane Permeable-Phenotype (%): 3% and 4%
  Population Mitochondria Different-Phenotype (%): 0%
  Population Mitotic Cells (%): 25%
  Population Normal (%): 100% and 99%
  Population Pyknosed Nuclei (%): 15%
  Population Tubulin-Different-Phenotype (%): 68% and 91%
